Where a name gives a salt, the structure may show the parent alone. Read-outs that look alike come from different tables or passages of the source. Blank lines part the entries; values can stand above or below the compound they belong to.
Legend:
SfnG [1] = conditions: cited from earlier work
SfnG [2] = molecular target: T1, SfnG (Pseudomonas fluorescens, UniProt Q3KC85); test: Mixed dialkylsulfone monooxygenation endpoint assay; format: biochemical; conditions: 1 mM substrate, 8 µM SfnG, 1 µM MsuE, 500 µM NADH, 2 µM FMN, 30 °C, 80 min
T1 sequence (Q3KC85 1-364): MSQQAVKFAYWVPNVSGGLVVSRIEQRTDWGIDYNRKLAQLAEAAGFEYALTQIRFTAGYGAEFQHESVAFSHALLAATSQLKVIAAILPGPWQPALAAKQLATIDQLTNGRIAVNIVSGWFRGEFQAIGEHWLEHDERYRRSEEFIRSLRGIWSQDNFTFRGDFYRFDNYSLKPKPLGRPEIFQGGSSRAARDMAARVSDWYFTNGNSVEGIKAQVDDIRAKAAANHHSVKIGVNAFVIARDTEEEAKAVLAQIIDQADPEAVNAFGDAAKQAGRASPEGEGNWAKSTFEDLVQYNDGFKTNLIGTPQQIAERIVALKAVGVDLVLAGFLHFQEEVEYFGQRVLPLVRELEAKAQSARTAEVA

SsuD = conditions: read-out: KD for FMN binding; E. coli SsuD; cited from earlier work
SfnG [3] = molecular target: T1, SfnG; test: Surface plasmon resonance flavin binding assay, SfnG captured on NTA sensor chip
MsuE = molecular target: T2, MsuE (Pseudomonas fluorescens, UniProt Q3K9A2); test: Fluorometric equilibrium titration of MsuE with oxidized FMN; format: binding
T2 sequence (Q3K9A2 1-187): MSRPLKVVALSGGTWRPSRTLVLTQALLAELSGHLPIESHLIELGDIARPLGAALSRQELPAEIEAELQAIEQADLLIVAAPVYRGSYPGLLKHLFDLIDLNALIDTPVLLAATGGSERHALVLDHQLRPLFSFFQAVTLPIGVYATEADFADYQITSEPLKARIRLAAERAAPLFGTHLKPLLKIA
Outline: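 Recombinant P. fluorescens enzyme titrated at equilibrium with oxidized FMN, binding followed by intrinsic protein fluorescence on a spectrofluorometer. FMN range: 0.2 µM to 400 µM for MsuC and MsuD, 0.033 µM to 260 µM for MsuE. The fit gave KD, total enzyme and R2. Values are ±SD from three assay replicates.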

SMILES: C[S+](C)[O-] [DMSO]
SfnG activity against the compound (SfnG [1]): not active

product(s) of conversion by SfnG (1H NMR endpoint assay) (SfnG [2]): ethanesulfinate
SMILES: CCS(=O)(=O)CC [diethylsulfone]

koff (SfnG [3]): 0.42 s⁻¹
fold decrease in KD by SPR with 1% (v/v) DMSO in the running buffer (SfnG [3]; FMN binding to SfnG, with 1% (v/v) DMSO versus without): 2.7 fold
koff (SfnG [3]; read-out: koff rate constant with DMSO2 in the running buffer): 0.00836 s⁻¹
Kd (MsuE): 0.54 ± 0.06 µM
SMILES: Cc1cc2nc3c(=O)[nH]c(=O)nc-3n(C[C@H](O)[C@H](O)[C@H](O)COP(=O)(O)O)c2cc1C [FMN, riboflavin 5´-monophosphate sodium salt]
Kd (SsuD): 10 µM

From paper PMC11588060 (Proceedings of the National Academy of Sciences of the …, 2024)
